Reference: ChEMBL document CHEMBL1122500, “Potential radiosensitizing agents. 6. 2-Nitroimidazole nucleosides: arabinofuranosyl and hexopyranosyl analogues” (J Med Chem, 1983)

Experiments:
[1] = In vitro radiosensitizing activity against Chinese Hamster cells at a conc of 1.0 mM measured as sensitizer enhancement ratio; format: functional, Cricetulus griseus
Summary of the method: (§1)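 V-79 Chinese hamster asynchronous monolayers from exponential cultures, plated in sealed containers and made hypoxic by flushing with 95% N2/5% CO2 for 1 h at 37 °C with compound present; total drug exposure 2 h. Cobalt-60 irradiation at ~230 rad/min, 400–2700 rad. Colonies counted after 6 days at 37 °C. SER = D0 hypoxic control / D0 hypoxic drug-treated; averaged over at least two experiment sets.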

[2] = Partition coefficient value between phosphate buffer (0.1 M, pH 7.4) and octanol at room temperature; format: physicochemical; conditions: octanol/water
Summary of the method: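 Shake-flask method: compound dissolved in 0.1 M phosphate buffer pH 7.4, stirred 1 h at room temperature with an equal volume of octanol. Aqueous-phase nucleoside concentration measured spectrophotometrically.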

[3] = In vitro radiosensitizing activity against Chinese Hamster cells at a conc of 0.1 mM measured as sensitizer enhancement ratio
[4] = In vitro radiosensitizing activity against Chinese Hamster cells at a conc of 0.5 mM measured as sensitizer enhancement ratio; format: functional, Cricetulus griseus; summary of the method: as §1
[5] = In vitro radiosensitizing activity against Chinese Hamster cells at a conc of 1 mM measured as sensitizer enhancement ratio; format: functional, Cricetulus griseus; summary of the method: as §1
[6] = In vitro radiosensitizing activity against Chinese Hamster cells at a conc of 0.05 mM measured as sensitizer enhancement ratio; format: functional, Cricetulus griseus; summary of the method: as §1

Row | SMILES | PC [2] | SER [4] | further results
1 | O=[N+]([O-])c1nccn1[C@H]1C=C[C@H](O)[C@@H](CO)O1 | 0.22 |  | SER [1]: 2
2 | O=C(OC[C@H]1O[C@@H](n2ccnc2[N+](=O)[O-])[C@H](OC(=O)c2ccccc2)[C@@H]1OC(=O)c1ccccc1)c1ccccc1 |  |  | SER [3]: 1.1
3 | CC(=O)OC[C@H]1O[C@H](n2ccnc2[N+](=O)[O-])C=C[C@@H]1OC(C)=O |  | 1.9 | 
4 | CC(=O)OC[C@H]1O[C@@H](n2ccnc2[N+](=O)[O-])C=C[C@@H]1OC(C)=O |  | 1.6 | 
5 | CC(=O)OCC1OC=CC(n2ccnc2[N+](=O)[O-])C1OC(C)=O (configuration not stated) |  | 1.8 | 
6 | COCC(O)Cn1ccnc1[N+](=O)[O-] (configuration not stated) [MISONIDAZOLE] | 0.43 |  | SER [5]: 1.9
7 | O=C(OC[C@H]1O[C@H](n2ccnc2[N+](=O)[O-])[C@H](OC(=O)c2ccccc2)[C@@H]1OC(=O)c1ccccc1)c1ccccc1 |  |  | SER [6]: 1
8 | O=[N+]([O-])c1nccn1[C@@H]1C=C[C@H](O)[C@@H](CO)O1 | 0.22 | 2 | 
9 | O=[N+]([O-])c1nccn1[C@H]1C=COC(CO)C1O (some centres not stated) | 0.24 |  | SER [1]: 1.7
10 | O=[N+]([O-])c1nccn1[C@H]1O[C@H](CO)[C@@H](O)[C@@H]1O | 0.11 |  | SER [5]: 1.6
11 | O=[N+]([O-])c1nccn1[C@@H]1O[C@H](CO)[C@@H](O)[C@@H]1O | 0.07 |  | SER [1]: 1.8
